Assay results gathered from unrelated publications.
Each line is one published result; the experiments were not run side by side.

With CC(C)n1cc(C#N)c2cc(-n3cc(C(=O)O)cn3)ccc21 the AUC(0-inf) was 92000 ng·h/mL (human, plasma; oral, 400 mg, single dose, fasted, healthy volunteers).
For CC(C)(NC(=O)O[C@@H]1CN2CCC1CC2)c1csc(-c2ccc(F)cc2)n1, the tissue/plasma ratio was 0.86 (female CD-1 mouse, brain; intraperitoneal, 10 mg/kg, single dose).
CN(C(=O)n1cnc(-c2ccc[n+]([O-])c2)c1)C1CCCCC1 gave a Tmax of 2 h (male cynomolgus monkey, plasma; oral, 0.3 mg/kg).
With CC(C)(O)c1ccccc1-c1ccc2[nH]c(/C=C/c3ccc(C(F)(F)F)cc3)nc2c1 the AUC(0-t) was 1010 ng·h/mL (male human, plasma; oral, 15 mg, single dose, fasted).
With CC(C)Oc1cccc(-c2cnc(N3CCC(C(N)=O)CC3)s2)c1 the tissue/plasma ratio was 0.29 (male Swiss mouse, brain; oral, 30 mg/kg, single dose).
For CC(C)(C)c1ccc(O)c(CN(Cc2cc(C(C)(C)C)ccc2O)C2CCC(NC(N)=O)CC2)c1 (stereo not drawn), the tissue/plasma ratio was 0.64 (male C57BL/6 mouse, brain; oral, 10 mg/kg, single dose).
The AUC of COc1cc(C(=O)NC2CCN(C)CC2)c(F)cc1Nc1ncc(C(F)(F)F)c(Oc2cccc3c2C(=O)N(C)C3)n1 is reported as 5.1 µM·h (human, plasma; oral, 25 mg, multiple doses, once daily, steady state, patients).
For CCc1nc2c(C)cc(N3CCN(CC(=O)N4CC(O)C4)CC3)cn2c1N(C)c1nc(-c2ccc(F)cc2)c(C#N)s1, the AUC(0-inf) was 66000 ng·h/mL (human, plasma; oral, 1000 mg, single dose, fed, healthy volunteers).
COc1ccc([C@@H]2CN(C(=O)[C@@H](O)CO)C[C@@]2(C)[C@@H](C)O)cc1OC1CN(c2ccc(C)cn2)C1 has an AUC(0-inf) of 59.1 ng·h/mL (human, plasma; oral, 0.1 mg, single dose, healthy volunteers).
